Values after ≈ are worked out from the molar mass of the structure shown.
What was measured:
Mythimna separata [1] = assay: Insecticidal activity against Mythimna separata (Oriental armyworm) fourth-instar larvae infected Zea mays leaves assessed as larvicidal activity at 200 mg/L measured 2 days post dose; assay type: functional
In short: (§1)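 Foliar application test: individual corn (Tangyu 10) leaves were placed on moistened filter paper in Petri dishes.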

Culex pipiens pallens [2] = assay: Insecticidal activity against Culex pipiens pallens (mosquito) fourth-instar larvae assessed as larvicidal activity at 2 mg/L measured 3 days post dose; assay type: functional
In short: (§2)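 Mosquito larvicidal test: compounds were dissolved in acetone and diluted with distilled water to the test concentrations.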

Mythimna separata [3] = assay: Insecticidal activity against Mythimna separata (Oriental armyworm) fourth-instar larvae infected Zea mays leaves assessed as larvicidal activity at 5 mg/L measured 2 days post dose; assay type: functional; in short: as §1
Mythimna separata [4] = assay: Insecticidal activity against Mythimna separata (Oriental armyworm) fourth-instar larvae infected Zea mays leaves assessed as larvicidal activity at 100 mg/L measured 2 days post dose; assay type: functional; in short: as §1
Mythimna separata [5] = assay: Insecticidal activity against Mythimna separata (Oriental armyworm) fourth-instar larvae infected Zea mays leaves assessed as larvicidal activity at 10 mg/L measured 2 days post dose; assay type: functional; in short: as §1
Mythimna separata [6] = assay: Insecticidal activity against Mythimna separata (Oriental armyworm) fourth-instar larvae infected Zea mays leaves assessed as larvicidal activity at 20 mg/L measured 2 days post dose; assay type: functional; in short: as §1
Mythimna separata [7] = assay: Insecticidal activity against Mythimna separata (Oriental armyworm) fourth-instar larvae infected Zea mays leaves assessed as larvicidal activity at 50 mg/L measured 2 days post dose; assay type: functional; in short: as §1
Culex pipiens pallens [8] = assay: Insecticidal activity against Culex pipiens pallens (mosquito) fourth-instar larvae assessed as larvicidal activity at 0.5 mg/L measured 3 days post dose; assay type: functional; in short: as §2
Culex pipiens pallens [9] = assay: Insecticidal activity against Culex pipiens pallens (mosquito) fourth-instar larvae assessed as larvicidal activity at 1 mg/L measured 3 days post dose; assay type: functional; in short: as §2
Plutella xylostella [10] = assay: Insecticidal activity against Plutella xylostella (diamondback moth) s-instar larvae infected in fresh cabbage leaves assessed as larvicidal activity at 0.1 mg/L measured 2 days post dose; assay type: functional
In short: (§3)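 Leaf-dip (spray) test: a 200 mg/L stock in DMF was diluted with distilled water. Cabbage leaf disks (6 × 2 cm) were sprayed for 3 s, dried, and placed individually in glass tubes. Each disk received 30 second-instar larvae. Mortality was scored at 2 days; triplicate.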

Plutella xylostella [11] = assay: Insecticidal activity against Plutella xylostella (diamondback moth) s-instar larvae infected in fresh cabbage leaves assessed as larvicidal activity at 1 mg/L measured 2 days post dose; assay type: functional; in short: as §3
Plutella xylostella [12] = assay: Insecticidal activity against Plutella xylostella (diamondback moth) s-instar larvae infected in fresh cabbage leaves assessed as larvicidal activity at 0.01 mg/L measured 2 days post dose; assay type: functional; in short: as §3
Plutella xylostella [13] = assay: Insecticidal activity against Plutella xylostella (diamondback moth) s-instar larvae infected in fresh cabbage leaves assessed as larvicidal activity at 0.001 mg/L measured 2 days post dose; assay type: functional; in short: as §3
Plutella xylostella [14] = assay: Insecticidal activity against Plutella xylostella (diamondback moth) s-instar larvae infected in fresh cabbage leaves assessed as larvicidal activity at 20 mg/L measured 2 days post dose; assay type: functional; in short: as §3
Plutella xylostella [15] = assay: Insecticidal activity against Plutella xylostella (diamondback moth) s-instar larvae infected in fresh cabbage leaves assessed as larvicidal activity measured 2 days post dose; assay type: functional; details: 48 h; in short: as §3
[16] = target: Voltage-dependent L-type calcium channel, putative (Pediculus humanus subsp. corporis) (UniProt E0VY79); assay: Inhibition of voltage-dependent L-type calcium channel in Spodoptera exigua neurons assessed as peak calcium current at 0.1 mM measured 3 min post dose by electrophysiology method (reference value: 101.76 +/- 2.7%); set-up: scale not given: the % may be the effect or the level left
[17] = target: Voltage-dependent L-type calcium channel, putative (Pediculus humanus subsp. corporis) (UniProt E0VY79); assay: Inhibition of voltage-dependent L-type calcium channel in Spodoptera exigua neurons assessed as peak intracellular calcium level at 1000 mg/L measured 10 min post dose by calcium-imaging technique relative to initial untreated control; assay type: cell-based; set-up: scale not given: the % may be the effect or the level left
In short: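 S. exigua neurons were rinsed in physiological saline (pH 6.9). They were dye-loaded in the dark at 28 °C, either with 10 μM fluo-3-AM for 45 min in standard saline or with 5 μM fluo-5N for 5 h in EGTA Ca-free saline, then rinsed twice. [Ca²⁺]i was imaged on an inverted fluorescence microscope (40× oil, 488/530 nm) over 10 min. F/F₀ is relative to resting baseline; ≥6 repeats; mean ± SD.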

[18] = target: Voltage-dependent L-type calcium channel, putative (Pediculus humanus subsp. corporis) (UniProt E0VY79); assay: Inhibition of voltage-dependent L-type calcium channel in Spodoptera exigua neurons assessed as peak calcium current at 0.1 mM measured 8 min post dose by electrophysiology method (reference value: 90.85 +/- 0.65%); set-up: scale not given: the % may be the effect or the level left
[19] = target: Voltage-dependent L-type calcium channel, putative (Pediculus humanus subsp. corporis) (UniProt E0VY79); assay: Inhibition of voltage-dependent L-type calcium channel in Spodoptera exigua neurons assessed as peak calcium current at 0.1 mM measured 1 min post dose by electrophysiology method (reference value: 104.47 +/- 2.33%); set-up: scale not given: the % may be the effect or the level left
[20] = target: Voltage-dependent L-type calcium channel, putative (Pediculus humanus subsp. corporis) (UniProt E0VY79); assay: Inhibition of voltage-dependent L-type calcium channel in Spodoptera exigua neurons assessed as peak calcium current at 0.1 mM measured 2 min post dose by electrophysiology method (reference value: 102.75 +/- 2.45%); set-up: scale not given: the % may be the effect or the level left
[21] = target: Voltage-dependent L-type calcium channel, putative (Pediculus humanus subsp. corporis) (UniProt E0VY79); assay: Inhibition of voltage-dependent L-type calcium channel in Spodoptera exigua neurons assessed as peak calcium current at 0.1 mM measured 10 min post dose by electrophysiology method (reference value: 85.44 +/- 1.14%); set-up: scale not given: the % may be the effect or the level left
[22] = target: Voltage-dependent L-type calcium channel, putative (Pediculus humanus subsp. corporis) (UniProt E0VY79); assay: Inhibition of voltage-dependent L-type calcium channel in Spodoptera exigua neurons assessed as peak calcium current at 0.1 mM measured 4 min post dose by electrophysiology method (reference value: 99.66 +/- 1.64%); set-up: scale not given: the % may be the effect or the level left
[23] = target: Voltage-dependent L-type calcium channel, putative (Pediculus humanus subsp. corporis) (UniProt E0VY79); assay: Inhibition of voltage-dependent L-type calcium channel in Spodoptera exigua neurons assessed as peak calcium current at 0.1 mM measured 5 min post dose by electrophysiology method (reference value: 98.06 +/- 1.01%); set-up: scale not given: the % may be the effect or the level left

Voltage-dependent L-type calcium channel, putative (Pediculus humanus subsp. corporis), sequence (E0VY79 as listed by the source): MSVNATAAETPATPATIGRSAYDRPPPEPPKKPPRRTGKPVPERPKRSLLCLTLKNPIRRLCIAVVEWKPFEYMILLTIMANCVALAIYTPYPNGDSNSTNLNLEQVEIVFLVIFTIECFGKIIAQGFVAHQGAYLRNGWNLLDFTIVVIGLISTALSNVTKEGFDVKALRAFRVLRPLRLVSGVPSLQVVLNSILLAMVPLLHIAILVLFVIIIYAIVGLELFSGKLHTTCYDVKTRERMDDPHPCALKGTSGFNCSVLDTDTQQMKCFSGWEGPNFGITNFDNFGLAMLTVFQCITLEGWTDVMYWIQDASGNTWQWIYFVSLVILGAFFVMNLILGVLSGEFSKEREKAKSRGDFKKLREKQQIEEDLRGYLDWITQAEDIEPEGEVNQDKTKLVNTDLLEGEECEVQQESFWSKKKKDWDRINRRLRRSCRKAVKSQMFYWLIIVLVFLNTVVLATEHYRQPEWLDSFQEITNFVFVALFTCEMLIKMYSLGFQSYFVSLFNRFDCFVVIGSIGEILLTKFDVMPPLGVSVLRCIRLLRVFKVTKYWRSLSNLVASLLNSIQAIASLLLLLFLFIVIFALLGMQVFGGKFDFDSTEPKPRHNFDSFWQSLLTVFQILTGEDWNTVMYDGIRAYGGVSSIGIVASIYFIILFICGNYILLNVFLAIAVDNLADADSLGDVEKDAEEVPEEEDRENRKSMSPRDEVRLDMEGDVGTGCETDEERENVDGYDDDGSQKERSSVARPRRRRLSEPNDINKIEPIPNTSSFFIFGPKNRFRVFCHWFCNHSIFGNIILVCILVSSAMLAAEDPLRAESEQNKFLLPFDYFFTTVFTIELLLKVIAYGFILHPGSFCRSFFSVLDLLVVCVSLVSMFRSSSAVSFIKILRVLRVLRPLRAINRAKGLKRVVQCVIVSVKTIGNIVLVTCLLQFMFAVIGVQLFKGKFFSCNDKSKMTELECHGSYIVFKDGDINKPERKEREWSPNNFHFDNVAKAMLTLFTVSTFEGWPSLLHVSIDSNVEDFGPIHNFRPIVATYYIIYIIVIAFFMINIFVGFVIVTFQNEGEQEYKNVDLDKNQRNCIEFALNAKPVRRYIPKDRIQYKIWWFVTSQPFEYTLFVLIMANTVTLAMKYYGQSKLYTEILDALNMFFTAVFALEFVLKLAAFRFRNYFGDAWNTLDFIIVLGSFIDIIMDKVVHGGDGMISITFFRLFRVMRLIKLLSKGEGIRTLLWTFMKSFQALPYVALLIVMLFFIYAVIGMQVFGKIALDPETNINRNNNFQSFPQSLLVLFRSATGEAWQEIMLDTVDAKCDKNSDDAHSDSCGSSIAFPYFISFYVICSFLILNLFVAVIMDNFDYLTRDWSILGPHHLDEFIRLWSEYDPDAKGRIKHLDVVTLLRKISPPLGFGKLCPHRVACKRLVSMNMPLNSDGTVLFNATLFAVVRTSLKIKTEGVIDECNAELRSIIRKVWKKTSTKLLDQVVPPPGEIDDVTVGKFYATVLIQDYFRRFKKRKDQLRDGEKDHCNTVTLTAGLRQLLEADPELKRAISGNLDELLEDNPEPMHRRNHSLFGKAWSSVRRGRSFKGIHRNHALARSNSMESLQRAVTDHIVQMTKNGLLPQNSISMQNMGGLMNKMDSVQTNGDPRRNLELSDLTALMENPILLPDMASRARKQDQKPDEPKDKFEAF

Compound | Activity (Mythimna separata [1]) [%] | Activity (Culex pipiens pallens [2]) [%] | Activity (Mythimna separata [4]) [%] | Activity (Mythimna separata [5]) [%] | Activity (Mythimna separata [6]) [%] | Activity (Mythimna separata [7]) [%] | also measured
Cc1cc(Cl)cc(C(=O)NC2CCCCC2)c1NC(=S)NC(=O)c1cc(Br)nn1-c1ncccc1Cl | 0 | 40 |  |  |  |  | 
Cc1cccc(C(=O)NC(C)C)c1NC(=S)NC(=O)c1cc(Cl)nn1-c1ncccc1Cl | 100 | 20 | 100 | 100 | 100 | 100 | Activity (Mythimna separata [3]): 0%
Cc1cc(Cl)cc(C(=O)NC(C)(C)C)c1NC(=O)NC(=O)c1cc(C(F)(F)F)nn1-c1ncccc1Cl | 60 |  |  |  |  |  | 
CCCNC(=O)c1cc(Cl)ccc1NC(=O)NC(=O)c1cc(C(F)(F)F)nn1-c1ncccc1Cl | 0 |  |  |  |  |  | 
Cc1cc(Br)cc(C(=O)NC(C)C)c1NC(=S)NC(=O)c1cc(Cl)nn1-c1ncccc1Cl | 100 | 90 | 80 |  |  | 40 | Activity (Culex pipiens pallens [8]): 20%; Activity (Culex pipiens pallens [9]): 60%
CNC(=O)c1cc(Cl)cc(C)c1NC(=O)NC(=O)c1cc(C(F)(F)F)nn1-c1ncccc1Cl | 100 |  | 20 |  |  |  | 
CCCNC(=O)c1cccc(C)c1NC(=O)NC(=O)c1cc(C(F)(F)F)nn1-c1ncccc1Cl | 60 |  |  |  |  |  | 
Cc1cc(Cl)cc(C(=O)NC2CC2)c1NC(=S)NC(=O)c1cc(C(F)(F)F)nn1-c1ncccc1Cl | 100 |  | 100 | 100 | 100 | 100 | Activity (Plutella xylostella [10]): 100%; Activity (Mythimna separata [3]): 30%; Activity (Plutella xylostella [11]): 100%; Activity (Plutella xylostella [12]): 100%; Activity (Plutella xylostella [13]): 71%; Activity (Plutella xylostella [14]): 100%; LC50 (Plutella xylostella [15]): 0.25 ng/mL (≈ 0.449 nM)
CNC(=O)c1cc(Cl)cc(C)c1NC(=O)c1cc(Br)nn1-c1ncccc1Cl [CHLORANTRANILIPROLE] | 100 | 100 | 100 | 100 | 100 | 100 | Activity [16]: 69.6%; Activity (Plutella xylostella [10]): 100%; Activity [17]: 123%; Activity [18]: 44.3%; Activity (Mythimna separata [3]): 100%; Activity [19]: 89.6%; Activity [20]: 74%; Activity [21]: 39.7%; Activity [22]: 63.4%; Activity (Plutella xylostella [11]): 100%; Activity (Plutella xylostella [12]): 100%; Activity (Culex pipiens pallens [8]): 100%; Activity [23]: 55.8%; Activity (Plutella xylostella [13]): 100%; Activity (Plutella xylostella [14]): 100%; LC50 (Plutella xylostella [15]): 0.0123 ng/mL (≈ 0.0255 nM); Activity (Culex pipiens pallens [9]): 100%
Cc1cccc(C(=O)NCCC(C)C)c1NC(=S)NC(=O)c1cc(Cl)nn1-c1ncccc1Cl | 60 | 10 |  |  |  |  | 
CNC(=O)c1cc(Cl)cc(C)c1NC(=S)NC(=O)c1cc(Cl)nn1-c1ncccc1Cl | 100 | 70 | 100 | 40 | 100 | 100 | Activity (Culex pipiens pallens [9]): 30%
Cc1cc(Cl)cc(C(=O)NC2CC2)c1NC(=O)NC(=O)c1cc(C(F)(F)F)nn1-c1ncccc1Cl | 20 |  |  |  |  |  | 
Cc1cc(Cl)cc(C(=O)NC(C)C)c1NC(=O)NC(=O)c1cc(C(F)(F)F)nn1-c1ncccc1Cl | 70 |  |  |  |  |  | 
